We go through 2 compounds from ChEMBL document CHEMBL1123980, “Serotonergic properties of spiroxatrine enantiomers” (J Med Chem, 1988).

Test [1] has as its target T1, Adrenergic receptor alpha-1 (Rattus norvegicus, UniProt P15823+P23944+P43140).
T1 sequence (P15823 whole entry): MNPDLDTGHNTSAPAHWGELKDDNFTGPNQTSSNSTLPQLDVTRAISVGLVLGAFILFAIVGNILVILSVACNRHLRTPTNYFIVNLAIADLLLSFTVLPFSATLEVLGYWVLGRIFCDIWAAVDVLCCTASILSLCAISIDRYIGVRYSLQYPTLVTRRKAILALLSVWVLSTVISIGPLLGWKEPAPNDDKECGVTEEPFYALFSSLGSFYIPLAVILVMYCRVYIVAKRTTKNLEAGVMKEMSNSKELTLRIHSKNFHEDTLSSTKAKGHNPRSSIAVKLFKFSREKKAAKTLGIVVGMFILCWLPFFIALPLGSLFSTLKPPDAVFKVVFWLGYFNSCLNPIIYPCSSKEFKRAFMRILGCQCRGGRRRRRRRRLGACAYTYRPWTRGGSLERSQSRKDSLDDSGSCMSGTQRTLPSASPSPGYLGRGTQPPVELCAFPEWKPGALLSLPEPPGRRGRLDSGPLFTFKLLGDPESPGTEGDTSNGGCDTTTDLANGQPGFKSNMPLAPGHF
T1 sequence (P23944 whole entry): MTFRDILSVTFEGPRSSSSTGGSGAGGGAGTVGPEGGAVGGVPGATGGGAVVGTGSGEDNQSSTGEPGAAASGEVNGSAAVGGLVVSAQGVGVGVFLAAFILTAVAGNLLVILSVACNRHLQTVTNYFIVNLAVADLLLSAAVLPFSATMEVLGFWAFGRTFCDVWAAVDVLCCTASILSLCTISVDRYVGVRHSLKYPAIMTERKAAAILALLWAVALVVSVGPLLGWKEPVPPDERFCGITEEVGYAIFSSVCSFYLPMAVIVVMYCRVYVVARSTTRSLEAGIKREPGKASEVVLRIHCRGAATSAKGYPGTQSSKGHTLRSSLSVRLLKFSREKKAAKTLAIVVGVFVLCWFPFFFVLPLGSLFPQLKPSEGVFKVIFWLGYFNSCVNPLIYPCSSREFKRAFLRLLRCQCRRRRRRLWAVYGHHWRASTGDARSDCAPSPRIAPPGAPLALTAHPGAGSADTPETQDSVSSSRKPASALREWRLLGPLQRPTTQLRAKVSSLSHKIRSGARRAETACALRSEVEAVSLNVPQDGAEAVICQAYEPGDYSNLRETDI
T1 sequence (P43140 whole entry): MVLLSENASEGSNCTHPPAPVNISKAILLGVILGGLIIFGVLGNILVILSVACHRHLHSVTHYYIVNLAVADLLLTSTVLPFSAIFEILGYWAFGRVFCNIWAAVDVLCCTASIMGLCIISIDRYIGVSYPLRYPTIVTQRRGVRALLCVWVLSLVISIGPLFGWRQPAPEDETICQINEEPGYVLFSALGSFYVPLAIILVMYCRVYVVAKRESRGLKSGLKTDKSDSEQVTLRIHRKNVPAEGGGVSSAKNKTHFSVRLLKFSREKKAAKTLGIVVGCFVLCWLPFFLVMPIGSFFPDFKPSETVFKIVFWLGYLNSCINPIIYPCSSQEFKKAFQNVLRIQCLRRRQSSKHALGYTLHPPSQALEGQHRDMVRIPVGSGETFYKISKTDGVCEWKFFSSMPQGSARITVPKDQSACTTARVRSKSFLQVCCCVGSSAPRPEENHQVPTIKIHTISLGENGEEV
Briefly: Binding affinity against alpha-1 adrenergic receptor of rat was determined using 0.5 nM of [3H]WB-4101 in binding assay. In kind it is protein assay. In outline:
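Washed rat cerebral cortex membranes at 10 mg wet tissue/mL, under the 8-OH-DPAT assay conditions (Tris/CaCl2/pargyline, pH 7.4, 15 min, 37 °C, filtration). Final [3H]WB4101 0.5 nM, with 1 µM 5-HT added to mask 5-HT1A sites. Nonspecific binding with 1 µM prazosin. Apparent Ki from graphical IC50 via Cheng-Prusoff.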

Test [2] deals with 5-hydroxytryptamine receptor 1B (Rattus norvegicus, UniProt P28564). The test can be described thus: Binding affinity towards 5-hydroxytryptamine 1B receptor in rat was determined using 50 uL of [125I]ICYP in binding assay. In outline:
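[125I]ICYP at 150 pM final, in Tris/CaCl2/pargyline medium with 60 µM (-)-isoproterenol to block β-adrenergic sites. 15 min at 37 °C; ice-cold phosphate dilution, GF/B filtration, gamma counting. Nonspecific binding with 10 µM 5-HT.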

The target of test [3] is Serotonin 2 (5-HT2) receptor (Rattus norvegicus, UniProt P30994+P08909+P14842). Briefly: Binding affinity towards serotonin 5-hydroxytryptamine 2 receptor of rat determined using 0.5 nM of [3H]ketanserin in binding assay. In kind it is protein assay. The method, boiled down:
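0.5 nM [3H]ketanserin in the same buffer, no CaCl2 or pargyline; 15 min at 37 °C; filtration and scintillation counting. Nonspecific binding with 10 µM methysergide. IC50 read graphically and converted to apparent Ki (Cheng-Prusoff).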

The target of test [4] is T2, 5-hydroxytryptamine receptor 1A (Rattus norvegicus, UniProt P19327).
T2 sequence (P19327 whole entry): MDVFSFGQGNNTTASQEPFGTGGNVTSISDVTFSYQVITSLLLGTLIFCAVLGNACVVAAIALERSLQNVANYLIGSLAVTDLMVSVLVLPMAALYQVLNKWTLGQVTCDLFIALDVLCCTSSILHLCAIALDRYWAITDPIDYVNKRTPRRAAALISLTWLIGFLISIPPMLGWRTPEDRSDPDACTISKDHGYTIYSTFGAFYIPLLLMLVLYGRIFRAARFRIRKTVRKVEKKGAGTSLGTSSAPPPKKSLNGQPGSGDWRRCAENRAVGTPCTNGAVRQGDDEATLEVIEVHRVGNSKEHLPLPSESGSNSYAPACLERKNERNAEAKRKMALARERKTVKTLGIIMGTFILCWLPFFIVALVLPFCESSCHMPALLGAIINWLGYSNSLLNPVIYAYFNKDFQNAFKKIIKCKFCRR
The test can be described thus: Binding affinity against 5-hydroxytryptamine 1A receptor of rat was determined using [3H]8-OH-DPAT in binding assay. In outline: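 Rat (male Sprague-Dawley) cerebral cortex membranes, washed 4 times with a 10 min 37 °C preincubation, 10 mg wet tissue/mL. 1 nM [3H]-8-OH-DPAT in 50 mM Tris, 3 mM CaCl2, pargyline, pH 7.4; 15 min, 37 °C; filtration on PEI-treated GF/B filters, scintillation counting. Nonspecific binding with 10 µM 5-HT. IC50 read graphically and converted to apparent Ki (Cheng-Prusoff).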

Test [5] deals with D(2) dopamine receptor (Rattus norvegicus, UniProt P61169). The test can be described thus: Binding affinity against Dopamine receptor D2 of rat was determined using 2 nM of [3H]sulpiride in binding assay. The method, boiled down: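 Striatal membranes from male Sprague-Dawley rats in Tris buffer with 108 mM NaCl, 4.7 mM KCl, 1.3 mM CaCl2, pH 7.4, 4 mg wet tissue/mL. Final [3H]sulpiride 2 nM; incubated 20 min at 37 °C, then vacuum filtration. Specific binding defined with 1 µM spiperone. IC50 read graphically and converted to apparent Ki (Cheng-Prusoff).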

As a reminder, the Ki is the dissociation constant of the complex between target and ligand, obtained from inhibition or displacement. A lower Ki goes with tighter binding. In general, pKi refers to the Ki on a negative log10 scale, so that one unit is a factor of ten.

pKi: −log10 of the molar value.

Sequence of 5-hydroxytryptamine receptor 1B (P28564 whole entry): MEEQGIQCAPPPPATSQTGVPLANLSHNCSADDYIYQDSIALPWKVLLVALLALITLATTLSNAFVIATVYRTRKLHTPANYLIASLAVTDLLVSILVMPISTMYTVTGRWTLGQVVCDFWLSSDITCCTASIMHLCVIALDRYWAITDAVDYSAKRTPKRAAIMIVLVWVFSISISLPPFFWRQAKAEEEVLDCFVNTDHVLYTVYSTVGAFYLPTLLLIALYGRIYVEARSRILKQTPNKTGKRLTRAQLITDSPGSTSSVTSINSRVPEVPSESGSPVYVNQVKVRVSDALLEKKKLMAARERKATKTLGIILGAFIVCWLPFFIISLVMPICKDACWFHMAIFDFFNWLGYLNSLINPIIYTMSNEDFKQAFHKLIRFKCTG
Sequence of D(2) dopamine receptor (P61169 whole entry): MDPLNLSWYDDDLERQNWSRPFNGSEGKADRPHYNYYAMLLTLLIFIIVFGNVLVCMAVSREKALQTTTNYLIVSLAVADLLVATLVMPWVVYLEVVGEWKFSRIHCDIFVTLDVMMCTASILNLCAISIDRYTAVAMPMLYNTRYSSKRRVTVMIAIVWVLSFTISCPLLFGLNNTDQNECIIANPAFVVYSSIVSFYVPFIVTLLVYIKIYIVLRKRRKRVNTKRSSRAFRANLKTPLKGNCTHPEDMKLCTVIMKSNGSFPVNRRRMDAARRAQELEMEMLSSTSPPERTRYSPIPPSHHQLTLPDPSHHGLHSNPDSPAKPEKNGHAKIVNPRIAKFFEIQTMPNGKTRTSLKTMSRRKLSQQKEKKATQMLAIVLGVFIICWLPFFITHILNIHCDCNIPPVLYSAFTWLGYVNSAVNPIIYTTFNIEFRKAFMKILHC

`O=C1NCN(c2ccccc2)C12CCN(CC1COc3ccccc3O1)CC2` (stereo in doubt; (+)) [SPIROXATRINE]: the Ki in test [1] amounted to 1050 nM; in test [3], 858 nM. The figures for the negative-log Ki (pKi) in test [2], in test [4] and in test [5] were below 5.00, 7.68 and 8.84, respectively.

For the compound `O=C1NCN(c2ccccc2)C12CCN(CC1COc3ccccc3O1)CC2` (stereo in doubt; (-)) [SPIROXATRINE], the values for the Ki in test [1] and in test [3] were 149 nM and 113 nM, respectively. Also, the pKi in test [2] was below 5.00; in test [4] it was 8.72; in test [5], 9.66.
